Assay outcomes deposited in PubChem BioAssay by Sanford-Burnham Center for Chemical Genomics.
In the library only some 1.1% were active in any assay of this set; here they are far more common.
PMI act hi M6P: increases human PMI activity with near-saturating mannose 6-phosphate. P34949. coupled PMI enzyme assay, resazurin fluorescence, 20 min; hits give high values; 1 = untreated enzyme, 0 = substrate-free blank. activation factor at 20 µM. hit rate 0.34% among 190,000;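 active means activation factor of 2 or more at 20 µM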
Target sequence (P34949 whole entry, looked up): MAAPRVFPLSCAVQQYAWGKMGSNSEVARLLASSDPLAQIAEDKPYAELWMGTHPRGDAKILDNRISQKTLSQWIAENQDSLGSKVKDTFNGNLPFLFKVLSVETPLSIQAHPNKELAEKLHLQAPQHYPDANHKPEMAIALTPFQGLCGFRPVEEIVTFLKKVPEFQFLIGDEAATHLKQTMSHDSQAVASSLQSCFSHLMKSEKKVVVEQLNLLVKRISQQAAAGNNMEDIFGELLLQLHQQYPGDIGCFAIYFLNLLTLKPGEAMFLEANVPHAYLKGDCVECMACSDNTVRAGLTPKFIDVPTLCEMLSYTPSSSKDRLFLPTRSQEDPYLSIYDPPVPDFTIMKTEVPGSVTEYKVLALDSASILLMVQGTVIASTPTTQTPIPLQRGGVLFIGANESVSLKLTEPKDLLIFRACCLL
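Test system – human PMI in coupled enzyme assay · Timing – 20 min incubation at room temperature · Detection – Diaphorase-driven resazurin-to-resorufin fluorescence, excitation 544, emission 590 nm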
Diaphorase act: diaphorase activation or chemical reduction counter-screen; Diaphorase/resazurin coupled assay, resorufin fluorescence, 16 min; hits give high values; 1 = vehicle wells, 0 = NADH-free wells; activation factor at 20 µM; hit rate 0.005% among 190,000; AID 1229;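 active means diaphorase activity raised at least twofold by the compound at 20 µM; inactive means activation factor below 2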
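test system = bacterial diaphorase enzyme (C. kluyveri) | quantity = enzyme 0.07 U/mL final | reagent = NADH substrate 0.114 mM plus resazurin dye 0.1 mM, final | incubation = 16 min enzyme reaction, ambient temperature | buffer or medium = HEPES pH 7.4 buffer with MgCl2 and Tween 20 | signal = fluorescence of resorufin, 544 nm excitation, 590 nm emission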
PMI act: phosphomannose isomerase (human) activation | AID 1214 | P34949 | hit rate 0.005% among 190,000 | purified human PMI, coupled resazurin fluorescence, 20 min; hits give high values; 1 = vehicle control, 0 substrate-free wells | activation factor at 20 µM;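 active means activation factor of 2 or more at 20 µM, relative to plate controls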
G6PDH counter: L. mesenteroides G6PDH inhibition counter-screen; Purified L. mesenteroides G6PDH, diaphorase/resazurin coupled fluorescence, 45 min; inhibition, % at 5 µM; hit rate 0.12% among 200,000; AID 1020; in the data active means inhibition above about 50%
Diaphorase inh: inhibits diaphorase or chemically oxidizes, flagging diaphorase assay artifacts. diaphorase resazurin-to-resorufin fluorescence, NADH, 16 min; bacterial (C. kluyveri) enzyme, not human. inhibition, % at 20 µM. hit rate 0.69% among 190,000. AID 1217;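 active means primary screen inhibition at 20 µM above a set limit, cut at about 50% in these data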;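 further: plate controls were DMSO with full reaction for no effect and wells lacking NADH for full effect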
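Test system: Clostridium kluyveri diaphorase enzyme / Quantity: diaphorase at 0.14 U/mL in enzyme working solution / Incubation: 16-min room-temperature incubation before reading / Benchmarks: NADH-free wells as positive control, DMSO-only neutral wells / Signal: resorufin fluorescence 544/590 nm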
The depositor's hits bear a star.

SMILES | PMI act hi M6P | Diaphorase act | PMI act | G6PDH counter | Diaphorase inh
CCN(CC)S(=O)(=O)c1ccc(C)c(N=C=S)c1 | 1 | 1 | 1 | 1.8 | -3.8
Cc1occc1C(=O)NN1C(=O)C2C3CCC(O3)C2C1=O (stereo unspecified) | 1 | 0.9 | 1 | -1.2 | 12.7
N=C1/C(=C\c2ccc(SCc3ccco3)o2)C(=O)N=C2SC=NN12 | 0.9 | 0.5 | 0.9 | 9.9 | 54.1*
CCCCn1c(C)cc2cc(O)ccc21 | 0.7 | 0.7 | 0.6 | 56.7* | 31.8
Oc1c(Cl)cc(Cl)c2c1NCCC2 | 0.5 | 0.4 | 0.4 | -15.5 | 63.7*
Brc1ccc(/C=N/Nc2ccccc2)cc1 | 2.4* | 0.8 | 1.4 | 10.9 | 16.0
COc1ccc(-c2noc(CCCc3ccccc3)n2)cc1OC | 0.8 | 0.7 | 0.8 | -28.4 | 29.5
O=C(O)c1cccc(N/N=C/c2sc(N3CCOCC3)nc2-c2ccccc2)c1 | 2.5* | 0.9 | 1.6 | -0.1 | 9.3
Cc1c(NC(=O)C(C)OC(=O)/C=C/c2ccc3c(c2)OCO3)c(=O)n(-c2ccccc2)n1C (stereo unspecified) | 0.9 | 0.9 | 0.9 | 5.0 | 9.9
Cc1cc(O)ccc1Nc1nc2ccccc2nc1Nc1ccc(O)cc1C | 0.7 | 0.4 | 1.1 | 15.2 | 58.9*
NC1=NC(=O)/C(=C\c2ccsc2)S1 | 0.8 | 0.8 | 0.9 | 12.0 | 17.4
CCNS(=O)(=O)c1ccc(NC(=O)c2ccc(Cn3cc(Br)cn3)o2)cc1 | 1 | 0.9 | 1 | 8.7 | 11.6
CC(c1ccccn1)N(Cc1ccco1)C(=S)Nc1cccc(F)c1 (stereo unspecified) | 0.9 | 1 | 0.9 | 4.6 | -2.7
COCCN=c1scc(-c2ccccc2)n1/N=C/c1c[nH]c2ccccc12 | 0.9 | 0.8 | 0.7 | -16.5 | 20.3
CC(=O)Nc1ccc(C(=O)CSc2nnnn2C2CCCC2)cc1 | 1 | 0.9 | 1 | 6.9 | 12.7
CC1CCCCC1NC(=O)COC(=O)c1c2c(nc3ccccc13)/C(=C/c1ccco1)CC2 (stereo unspecified) | 2* | 0.6 | 1.7 | 8.8 | 37.8
O=C(/C=C/c1ccc(O)c(O)c1)c1ccc(S(=O)(=O)N2CCCCCC2)cc1 | 0.7 | 0.5 | 0.3 | 6.1 | 52.2*
CC(=O)c1cc2c(O)c(O)ccc2o1 | 0.3 | 0.3 | 0.2 | 54.5* | 73.5*
CC(=O)Nc1ccc(NC(=O)C(OC(=O)c2ccccc2)C(OC(=O)c2ccccc2)C(=O)O)cc1 (stereo unspecified) | 0.9 | 0.9 | 1 | 10.5 | 13.5
CN1CCc2cccc3c2[C@H]1Cc1ccc(O)c(O)c1-3 | 0.3 | 0.2 | 0.2 | 43.8 | 78.0*
CCC(=O)N(CCc1ccc(S(N)(=O)=O)cc1)C1CC(=O)N(c2ccc(OC)cc2)C1=O (stereo unspecified) | 1 | 0.8 | 0.9 | 13.5 | 15.6
CCNc1nc(NCC)nc(N/N=C/c2ccc(O)c(O)c2)n1 | 0.8 | 0.4 | 0.4 | 18.9 | 60.7*
CCCn1ncc([C@@H]2C[C@H]3CN(Cc4cccc(Cl)c4)C(=O)[C@]34CCCN24)c1C | 0.9 | 0.4 | 1 | 2.6 | 59.5*
CSC1=C(C#N)C(c2ccccc2)C(C(C)=O)=C(C)N1 (stereo unspecified) | 1 | 0.9 | 1 | 4.2 | 9.0
NC(=O)C1=C[C@H](c2csc3ccccc23)C[C@H](OCCCCO)O1 | 0.4 | 0.4 | 0.6 | 18.3 | 56.0*
SMILES | PMI act hi M6P | Diaphorase act | PMI act | G6PDH counter | Diaphorase inh
CCOC(=O)NC1(Nc2ccc(Cl)cn2)Oc2ccccc2O1 | 0.6 | 0.5 | 0.7 | 25.8 | 54.0*
CCC(Sc1nc(N)c(NC(=O)c2ccc(OC)cc2)c(=O)[nH]1)C(=O)O (stereo unspecified) | 1 | 1 | 1.2 | 4.9 | -0.1
CCNc1nc(NCC)n2c(SCC(=O)c3ccccc3F)nnc2n1 | 1.1 | 0.9 | 1 | 3.6 | 10.7
Oc1ccc(/C=N/Nc2ccccc2)cc1 | 2.5* | 0.8 | 1.6 | -1.7 | 24.6
Cc1cc(C)n2nc(SCCOc3ccccc3F)nc2n1 | 1 | 0.9 | 1 | -4.4 | 6.9
O=C(O)CCCNc1c(C(=O)Nc2ccc(Cl)cc2)cc([N+](=O)[O-])cc1[N+](=O)[O-] | 0.7 | 0.8 | 1 | 0.4 | 17.7
COC(=O)c1ccc(NC(=O)CN2CCN(c3ccccn3)CC2)cc1 | 1 | 1 | 1 | -1.3 | -0.6
CC(=O)c1c(N2CCN(c3cccc(Cl)c3)CC2)nc(=S)n(-c2ccccc2)c1C | 0.9 | 0.4 | 0.9 | -3.7 | 61.4*
COc1cccc(/C=C/C(=O)OCC(=O)Nc2ccc(Cl)c(S(=O)(=O)N(C)C)c2)c1OC | 1 | 0.8 | 0.9 | 1.8 | 24.0
O=C(Nc1cccc(N=Cc2cc(Br)cc(Br)c2O)c1)c1ccco1 | 0.5 | 0.4 | 0.7 | 39.4 | 55.0*
CCn1c(C)c(C(C)=O)c(N2CCN(c3cccc(Cl)c3)CC2)nc1=S | 1.9 | 0.7 | 1.4 | 14.7 | 32.8
COc1cc2nc(=S)n3[nH]c(CCn4c(C)nc5ccccc54)nc3c2cc1OC | 1 | 0.1 | 0.9 | -2.3 | 88.8*
OCCCNC(=S)Nc1ccc2nccnc2c1 | 0.5 | 0.7 | 1 | 29.1 | 34.8
COC(=O)[C@H](C)NC(=O)Nc1ccccc1C(F)(F)F | 0.9 | 0.9 | 0.9 | 2.4 | 6.3
CSc1nc(N(CCO)CCO)c2sc3nc(-c4ccco4)c4c(c3c2n1)CCC4 | 1.4 | 0.5 | 1.2 | 7.2 | 53.6*
O=C(NC(Cc1ccccc1)C(=O)O)/C(=C/c1ccccc1)NC(=O)c1cccc(Br)c1 (stereo unspecified) | 0.9 | 0.9 | 1 | 8.3 | 11.4
CCN(CC)S(=O)(=O)c1ccc(C(=O)OCn2c(SC)nnc(C)c2=O)cc1 | 0.9 | 0.8 | 0.9 | -1.4 | 15.5
CC(N)c1ccc(Cl)cc1Cl (stereo unspecified) | 1 | 0.9 | 0.9 | -0.7 | 8.8
COc1cccc(/C=N/Nc2ccc(S(=O)(=O)O)cc2)c1O | 2.1* | 0.9 | 1.4 | 13.0 | 11.1
CN(C)C(CNC(=O)c1ccc2c(=O)n(-c3ccccc3F)c(=S)[nH]c2c1)Cc1ccccc1 (stereo unspecified) | 1 | 0.9 | 1.1 | 2.5 | 5.3
CCn1c(=S)ccc2ccc(OC)cc21 | 2* | 0.8 | 1.6 | -11.0 | 18.1
CCn1cc2c(c1-c1cccc(C)c1)c(=O)n(C)c(=O)n2C | 2.1* | 0.7 | 1.5 | 4.3 | 27.2
CSc1nc(SCCO)c2sc3nc(-c4ccco4)c4c(c3c2n1)CC(C)(C)OC4 | 1.4 | 0.8 | 1.2 | 12.9 | 17.8
COc1cc(C2C(N3C(=O)c4ccccc4C3=O)C(=O)N2c2cccc(C)c2)cc(OC)c1OC (stereo unspecified) | 0.9 | 1 | 0.8 | 25.4 | 0.0
Cn1c(CNc2ccccc2O)nc2ccccc21 | 0.4 | 0.6 | 0.7 | 60.7* | 39.7
CCN1CCN(CC(=O)c2cc(Cl)ccc2Cl)CC1 | 2* | 0.9 | 1.6 | 2.1 | 14.9
O=C(Cc1ccccc1)NNC(=O)Nc1ccccc1 | 1 | 0.9 | 1 | 5.8 | 11.2
CC(C)c1nc2sc3c(=O)n(N)cnc3c2c2c1COC(C)(C)C2 | 0.9 | 0.5 | 0.8 | 4.2 | 49.3
COc1ccc(OCc2nc3c4cc(OC)c(OC)cc4nc(=S)n3[nH]2)cc1 | 0.9 | 0.1 | 0.8 | -63.2 | 91.7*
